{"data": "Assay results gathered from unrelated publications", "target": "Tyrosine-protein kinase ABL2 (ABL2, Homo sapiens, UniProt P42684)", "note": "Protocols differ between the studies behind these lines."}
{"SMILES": "CN(CCCC(F)(F)F)c1nccc(-c2cnn3ncccc23)n1", "test": "binding", "setting": "1 µM", "remaining binding [%]": 93}
{"SMILES": "CNC(=O)c1cc(Oc2ccc(NC(=O)Nc3ccc(Cl)c(C(F)(F)F)c3)cc2)ccn1", "test": "cell-free assay, competition with immobilised ligand", "setting": "0.1 µM", "remaining binding [%]": 97}
{"SMILES": "N#CC1(c2ccccn2)CCN(Cc2cc(C(=O)N3CCCC3)c(=O)n3ccccc23)CC1", "test": "cell-free assay, competition with immobilised ligand", "setting": "1 µM", "remaining binding [%]": 100}
{"SMILES": "O=C(c1ccc(Nc2nccc(-c3cc4ccccc4s3)n2)cc1)N1CCC(N2CCCC2)CC1", "test": "binding, competition with immobilised ligand", "setting": "1 µM", "remaining binding [%]": 77}
{"SMILES": "C[C@@H](c1cccc(C#N)c1)n1cc(Cl)cc(C(N)=O)c1=N", "test": "cell-free assay, competition with immobilised ligand", "setting": "1 µM", "remaining binding [%]": 84}
{"SMILES": "CN(c1nccc(-c2cnn3ncccc23)n1)C1CC1", "test": "binding", "setting": "1 µM", "remaining binding [%]": 99}
{"SMILES": "Cc1cnc(Nc2ccc(C(=O)N3CCC(N4CCCC4)CC3)cc2)nc1-c1cc2ccccc2s1", "test": "binding, competition with immobilised ligand", "setting": "1 µM", "remaining binding [%]": 43}
{"SMILES": "COc1cnc(Nc2cccc(S(N)(=O)=O)c2)nc1N1CCN(c2ccccc2)CC1", "test": "binding, competition with immobilised ligand", "setting": "1 µM", "remaining binding [%]": 98}
{"SMILES": "Cc1c(-c2ccccc2)oc2c(C(=O)OCCN3CCCCC3)cccc2c1=O", "test": "cell-free assay, competition with immobilised ligand", "setting": "10 µM", "remaining binding [%]": 94}
{"SMILES": "O=C(Nc1c[nH]nc1C(=O)NC1CCNCC1)c1cc(F)cc(F)c1", "test": "binding, competition with immobilised ligand", "setting": "1 µM", "remaining binding [%]": 100}
{"SMILES": "CN1CC[C@H](c2c(O)cc(O)c3c(=O)cc(-c4ccccc4Cl)oc23)[C@H](O)C1", "test": "cell-free assay, competition with immobilised ligand", "setting": "10 µM", "remaining binding [%]": 80}
{"SMILES": "COc1cccc(CNC(=O)c2nc3scc(COCc4ccc(C(=O)O)cc4)c3c(=O)[nH]2)c1", "test": "cell-free assay, competition with immobilised ligand", "setting": "1 µM", "remaining binding [%]": 82.2}
{"SMILES": "CS(=O)(=O)CCNCc1ccc(-c2ccc3ncnc(Nc4ccc(OCc5cccc(F)c5)c(Cl)c4)c3c2)o1", "test": "cell-free assay, competition with immobilised ligand", "setting": "0.1 µM", "remaining binding [%]": 99}
{"SMILES": "CS(=O)(=O)c1cc(C2(NC(=O)c3cncc4c3cnn4-c3ccc(F)cc3)CC2)ccn1", "test": "cell-free assay, competition with immobilised ligand", "setting": "1 µM", "remaining binding [%]": 95}
{"SMILES": "COc1cc2ncnc(Nc3ccc(F)c(Cl)c3)c2cc1OCCCN1CCOCC1", "test": "cell-free assay, competition with immobilised ligand", "setting": "0.1 µM", "remaining binding [%]": 100}
{"SMILES": "N[C@@H]1CCN(c2nccc(-c3cnn4ncccc34)n2)C1", "test": "binding", "setting": "1 µM", "remaining binding [%]": 96}
{"SMILES": "CCN1CCN(Cc2ccc(C(=O)Nc3ccc(C)c(Oc4ccc5c(c4)CC(=O)N5)c3)cc2C(F)(F)F)CC1", "test": "binding, competition with immobilised ligand", "setting": "1 µM", "remaining binding [%]": 20}
{"SMILES": "O=C(NCCCN1CCOCC1)c1ccc(Nc2nccc(-c3cc4ccccc4s3)n2)cc1", "test": "binding, competition with immobilised ligand", "setting": "1 µM", "remaining binding [%]": 85}
{"SMILES": "CCN(CC)CCNC(=O)c1c(C)[nH]c(/C=C2\\C(=O)Nc3ccc(F)cc32)c1C", "test": "cell-free assay, competition with immobilised ligand", "setting": "0.1 µM", "remaining binding [%]": 92}
{"SMILES": "Cc1cnn2ncc(-c3ccnc(N(C)C)n3)c2c1", "test": "binding", "setting": "1 µM", "remaining binding [%]": 100}
{"SMILES": "c1cncc(-c2cccc(Nc3nccc(NC4CCCCC4)n3)c2)c1", "test": "binding, competition with immobilised ligand", "setting": "10 µM", "remaining binding [%]": 56}
{"SMILES": "COC(=O)Nc1nc2cc(C(=O)c3ccccc3)ccc2[nH]1", "test": "cell-free assay, competition with immobilised ligand", "setting": "0.1 µM", "remaining binding [%]": 100}
{"SMILES": "CNC(=O)Nc1ccc2c(c1)[C@@]1(CC2)OC(=O)N(CC(=O)N(Cc2ccc(F)cc2)[C@@H](C)C(F)(F)F)C1=O", "test": "cell-free assay, competition with immobilised ligand", "setting": "1 µM", "remaining binding [%]": 84}
{"SMILES": "CCN(CC)Cc1cc(Nc2ccnc3cc(Cl)ccc23)ccc1O", "test": "cell-free assay, competition with immobilised ligand", "setting": "10 µM", "remaining binding [%]": 100}
{"SMILES": "CNCc1ccccc1-c1csc([C@@H](C)Nc2nc(C)nc3cc(OC)c(OC)cc23)c1", "test": "cell-free assay, competition with immobilised ligand", "setting": "1 µM", "remaining binding [%]": 100}
{"SMILES": "CN(C)c1nccc(-c2cnc3ncccn23)n1", "test": "binding", "setting": "1 µM", "remaining binding [%]": 99}
{"SMILES": "Cc1nc(Cc2cccc(C(F)(F)F)c2)sc1-c1ccc(C(N)=O)nc1", "test": "cell-free assay, competition with immobilised ligand", "setting": "1 µM", "remaining binding [%]": 100}
{"SMILES": "Nc1ncc2c(n1)-c1c([nH]c3ccc(C#CC4CC4)cc13)CCCC2", "test": "binding, competition with immobilised ligand", "setting": "1 µM", "remaining binding [%]": 86}
{"SMILES": "N#Cc1ccc(Nc2ccc3[nH]c(=O)[nH]c3c2)c(Cl)c1", "test": "cell-free assay, competition with immobilised ligand", "setting": "1 µM", "remaining binding [%]": 93}
{"SMILES": "C[C@H]1CCN(c2nccc(-c3cnn4ncccc34)n2)C1", "test": "binding", "setting": "1 µM", "remaining binding [%]": 78}
